Article PMC3169777 (European Journal of Clinical Pharmacology, 2011)
Like-named read-outs stand apart in the source and are kept apart here.

Columns and labels:
[1] = Metabolic profiling of plasma and urine; type: in vivo, human; conditions: pooled urine of two subjects, 600-mg dose group
[2] = Simulation of multiple-dose profiles using the single-dose data; parameters: species or system human; conditions: once-a-day regimen, data not shown
[3] = rats; cited from earlier work
[4] = system: ETA and ETB receptors; conditions: cited from earlier work
[5] = system: ETA receptors; conditions: isolated rat aortic and tracheal preparations; cited from earlier work
[6] = system: ETB receptors; conditions: isolated rat aortic and tracheal preparations; cited from earlier work
[7] = system: bile salts; conditions: rats, ref Actelion Pharmaceuticals, data on file, cited from earlier work
[8] = system: patients with treatment-resistant hypertension; conditions: cited from earlier work
[9] = type: in vivo; conditions: male, human, plasma, plasma macitentan
Summary of the method: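 Single fasted doses of 0.2–600 mg were given, 6 active subjects per group. EDTA plasma was spun 10 min at 1,500 g, 4°C, and stored at −20°C. Sampling ran to 48 h, or 144 h for the 300 and 600 mg groups. Parent and metabolite were quantified by validated LC-MS/MS (linear 1–2,000 ng/ml, LOQ 1.0 ng/ml). Cmax, tmax, AUC and t1/2 were derived non-compartmentally.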

[10] = system: healthy male subjects; experiment: Safety and tolerability; type: in vivo, human; conditions: for Abdominal pain: number of subjects reporting adverse event / Back pain: number of subjects reporting adverse event / Flushing: number of subjects reporting adverse event / Headache: number of subjects reporting adverse event / Hepatic function abnormal: number of subjects reporting adverse event / Leukocytosis: number of subjects reporting adverse event / Nasopharyngitis: number of subjects reporting adverse event / Nausea: number of subjects reporting adverse event / Neck pain: number of subjects reporting adverse event / Rhinitis: number of subjects reporting adverse event / Vomiting: number of subjects reporting adverse event: n = 6
Summary of the method: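 Double-blind, randomised, placebo-controlled single-ascending-dose design in healthy males: new group of 8 per level (6 active, 2 placebo), doses 0.2–600 mg, fasted. Next dose given only after safety review. Confinement from about 12 h predose to 48 h postdose. Adverse events, vital signs, 12-lead ECG, clinical laboratory and physical examination recorded. Descriptive analysis with placebo subjects pooled.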

[11] = system: total bile salts; experiment: Serum total bile salts; type: in vivo, human
Summary of the method: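 Venous blood was drawn predose and at 1, 2, 3 and 4 h in fasted subjects, with no later draws because of a meal. Tubes without anticoagulant stood 30 min at room temperature, were spun 10 min at 1,500 g, 4°C, and serum was kept at −20°C. An enzymatic assay was used (detection limit 1 μmol/l). AUC0–4h was derived non-compartmentally and compared with placebo by ANOVA (P < 0.05).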

[12] = system: human hepatic transporters; conditions: preclinical models, cited from earlier work

For NS(=O)(=O)Nc1ncnc(OCCOc2ncc(Br)cn2)c1-c1ccc(Br)cc1 [ACT-132577], the detection in urine [1] is given as “no macitentan and ACT-132577 could be detected”, the “predicted accumulation factor upon repeated dosing” value [2] is given as 10 and the half-life [3] is given as 8.5 h. The “selectivity for ETA receptors over ETB receptors” value [4] was ~16 fold, the “affinity for ETA and ETB receptors compared with macitentan” value ([4]; preclinical experiments) was “lower” and the “potency as endothelin receptor antagonist compared with macitentan” value ([4]; receptor binding and functional assays) was “less potent”. For the same molecule, the “fold less potent than macitentan in blocking ETA receptors” value [5] was “up to 5 fold” and the “fold less potent than macitentan in blocking ETB receptors” value [6] was “up to 5 fold”.

For COc1ccccc1Oc1c(NS(=O)(=O)c2ccc(C(C)(C)C)cc2)nc(-c2ncccn2)nc1OCCO [bosentan, reference compound], the “effect on plasma bile salts” value ([7]; intravenous administration) is listed as “acute increase in plasma bile salts”.

In the case of COc1cc(OC)nc(O[C@H](C(=O)O)C(OC)(c2ccccc2)c2ccccc2)n1 [darusentan], the “oedema or fluid retention, patients affected” value [8] is given as 27%.

For CCCNS(=O)(=O)Nc1ncnc(OCCOc2ncc(Br)cn2)c1-c1ccc(Br)cc1 [macitentan, N-[5-(4-Bromophenyl)-6-(2-(5-bromopyrimidin-2-yloxy)ethoxy)pyrimidin-4-yl]-N′-propylsulfamide], the half-life ([9]; 600 mg, apparent terminal half-life, two higher dose groups (300 and 600 mg)) was ~16 h, the Tmax ([9]; tmax in most subjects, individual values) was 4 to 12 h and the “increased alanine aminotransferase, times the upper limit of normal” value ([10]; one subject, 600 mg macitentan, 7 days after drug administration) was ≤ 2 times the upper limit of normal. For the same molecule, the “Abdominal pain: number of subjects reporting adverse event” value (shortened to “Abdominal pain: number”) ([10]; single dose 0.2 mg macitentan) was 0, the “Back pain: number of subjects reporting adverse event” value (“Back pain: number” below) ([10]; single dose 0.2 mg macitentan) was 0 and the “Flushing: number of subjects reporting adverse event” value (“Flushing: number” for short) ([10]; single dose 0.2 mg macitentan) was 0. For the same molecule, the “Headache: number of subjects reporting adverse event” value (“Headache: number” for short) ([10]; single dose 0.2 mg macitentan) was 0, the “Hepatic function abnormal: number of subjects reporting adverse event” value (“Hepatic function abnormal: number” for short) ([10]; single dose 0.2 mg macitentan) was 0 and the “Leukocytosis: number of subjects reporting adverse event” value (from here on “Leukocytosis: number”) ([10]; single dose 0.2 mg macitentan) was 0. The “Nasopharyngitis: number of subjects reporting adverse event” value (“Nasopharyngitis: number” for short) ([10]; single dose 0.2 mg macitentan) was 0, the “Nausea: number of subjects reporting adverse event” value (“Nausea: number” below) ([10]; single dose 0.2 mg macitentan) was 0 and the “Neck pain: number of subjects reporting adverse event” value (from here on “Neck pain: number”) ([10]; single dose 0.2 mg macitentan) was 0. For the same molecule, the “Rhinitis: number of subjects reporting adverse event” value (from here on “Rhinitis: number”) ([10]; single dose 0.2 mg macitentan) was 0, the “Vomiting: number of subjects reporting adverse event” value (“Vomiting: number” for short) ([10]; single dose 0.2 mg macitentan) was 0 and the “Abdominal pain: number” value ([10]; single dose 1 mg macitentan) was 0. For the same molecule, the “Back pain: number” value ([10]; single dose 1 mg macitentan) was 0, the “Flushing: number” value ([10]; single dose 1 mg macitentan) was 0 and the “Headache: number” value ([10]; single dose 1 mg macitentan) was 0. For the same molecule, the “Hepatic function abnormal: number” value ([10]; single dose 1 mg macitentan) was 0, the “Leukocytosis: number” value ([10]; single dose 1 mg macitentan) was 0 and the “Nasopharyngitis: number” value ([10]; single dose 1 mg macitentan) was 0. For the same molecule, the “Nausea: number” value ([10]; single dose 1 mg macitentan) was 0, the “Neck pain: number” value ([10]; single dose 1 mg macitentan) was 0 and the “Rhinitis: number” value ([10]; single dose 1 mg macitentan) was 0. The “Vomiting: number” value ([10]; single dose 1 mg macitentan) was 0, the “Abdominal pain: number” value ([10]; single dose 5 mg macitentan) was 0 and the “Back pain: number” value ([10]; single dose 5 mg macitentan) was 0. For the same molecule, the “Flushing: number” value ([10]; single dose 5 mg macitentan) was 0, the “Headache: number” value ([10]; single dose 5 mg macitentan) was 0 and the “Hepatic function abnormal: number” value ([10]; single dose 5 mg macitentan) was 0. The “Leukocytosis: number” value ([10]; single dose 5 mg macitentan) was 0, the “Nasopharyngitis: number” value ([10]; single dose 5 mg macitentan) was 0 and the “Nausea: number” value ([10]; single dose 5 mg macitentan) was 0. The “Neck pain: number” value ([10]; single dose 5 mg macitentan) was 0, the “Rhinitis: number” value ([10]; single dose 5 mg macitentan) was 0 and the “Vomiting: number” value ([10]; single dose 5 mg macitentan) was 0. For the same molecule, the “Abdominal pain: number” value ([10]; single dose 25 mg macitentan) was 0, the “Back pain: number” value ([10]; single dose 25 mg macitentan) was 0 and the “Flushing: number” value ([10]; single dose 25 mg macitentan) was 0. For the same molecule, the “Headache: number” value ([10]; single dose 25 mg macitentan) was 2, the “Hepatic function abnormal: number” value ([10]; single dose 25 mg macitentan) was 0 and the “Leukocytosis: number” value ([10]; single dose 25 mg macitentan) was 0. For the same molecule, the “Nasopharyngitis: number” value ([10]; single dose 25 mg macitentan) was 1, the “Nausea: number” value ([10]; single dose 25 mg macitentan) was 0 and the “Neck pain: number” value ([10]; single dose 25 mg macitentan) was 0. For the same molecule, the “Rhinitis: number” value ([10]; single dose 25 mg macitentan) was 0, the “Vomiting: number” value ([10]; single dose 25 mg macitentan) was 0 and the “Abdominal pain: number” value ([10]; single dose 100 mg macitentan) was 0. For the same molecule, the “Back pain: number” value ([10]; single dose 100 mg macitentan) was 0, the “Flushing: number” value ([10]; single dose 100 mg macitentan) was 0 and the “Headache: number” value ([10]; single dose 100 mg macitentan) was 1. For the same molecule, the “Hepatic function abnormal: number” value ([10]; single dose 100 mg macitentan) was 0, the “Leukocytosis: number” value ([10]; single dose 100 mg macitentan) was 1 and the “Nasopharyngitis: number” value ([10]; single dose 100 mg macitentan) was 0. For the same molecule, the “Nausea: number” value ([10]; single dose 100 mg macitentan) was 0, the “Neck pain: number” value ([10]; single dose 100 mg macitentan) was 1 and the “Rhinitis: number” value ([10]; single dose 100 mg macitentan) was 0. For the same molecule, the “Vomiting: number” value ([10]; single dose 100 mg macitentan) was 0, the “Abdominal pain: number” value ([10]; single dose 300 mg macitentan) was 0 and the “Back pain: number” value ([10]; single dose 300 mg macitentan) was 1. For the same molecule, the “Flushing: number” value ([10]; single dose 300 mg macitentan) was 0, the “Headache: number” value ([10]; single dose 300 mg macitentan) was 2 and the “Hepatic function abnormal: number” value ([10]; single dose 300 mg macitentan) was 0. The “Leukocytosis: number” value ([10]; single dose 300 mg macitentan) was 0, the “Nasopharyngitis: number” value ([10]; single dose 300 mg macitentan) was 0 and the “Nausea: number” value ([10]; single dose 300 mg macitentan) was 0. The “Neck pain: number” value ([10]; single dose 300 mg macitentan) was 0, the “Rhinitis: number” value ([10]; single dose 300 mg macitentan) was 0 and the “Vomiting: number” value ([10]; single dose 300 mg macitentan) was 0. For the same molecule, the “Abdominal pain: number” value ([10]; single dose 600 mg macitentan) was 1, the “Back pain: number” value ([10]; single dose 600 mg macitentan) was 0 and the “Flushing: number” value ([10]; single dose 600 mg macitentan) was 1. For the same molecule, the “Headache: number” value ([10]; single dose 600 mg macitentan) was 5, the “Hepatic function abnormal: number” value ([10]; single dose 600 mg macitentan) was 1 and the “Leukocytosis: number” value ([10]; single dose 600 mg macitentan) was 0. The “Nasopharyngitis: number” value ([10]; single dose 600 mg macitentan) was 0, the “Nausea: number” value ([10]; single dose 600 mg macitentan) was 2 and the “Neck pain: number” value ([10]; single dose 600 mg macitentan) was 0. The “Rhinitis: number” value ([10]; single dose 600 mg macitentan) was 2, the “Vomiting: number” value ([10]; single dose 600 mg macitentan) was 2 and the maximum tolerated dose ([10]; single dose, healthy male subjects) was 300 mg. The “effects on vital signs, ECG and clinical laboratory variables” value ([10]; single doses 0.2 to 600 mg) was “no clinically significant drug-related effects”, the “effect on serum total bile salts at the lowest dose” value ([11]; single dose 0.2 mg macitentan, P < 0.05 compared with placebo) was “small but statistically significant effect” and the “effect on serum total bile salt concentrations” value ([11]; single doses of up to 600 mg, 4-h observation period) was “no dose-dependent effect”. The detection in urine [1] was “no macitentan and ACT-132577 could be detected”, the “predicted accumulation factor upon repeated dosing” value [2] was 1.7 and the half-life [3] was 2 h. The volume of distribution [3] was 1 L/kg, the “effect on circulating bile salts” value [7] was “does not increase circulating bile salts” and the “inhibition of human hepatic transporters” value ([12]; ref Actelion Pharmaceuticals, data on file) was “did not inhibit”. For the same molecule, the “selectivity for ETA receptors over ETB receptors” value [4] was “about 50 fold”.

For Cc1cc2c(cc1CC(=O)c1sccc1S(=O)(=O)Nc1onc(C)c1Cl)OCO2 [sitaxentan, reference compound], the “interaction with human hepatic transporters” value [12] is listed as “substrates of and inhibit human hepatic transporters”.
